In ChEMBL document CHEMBL3244414, “Structure-activity relationships among the O-acyl derivatives of leucomycin. Correlation of minimal inhibitory concentrations with binding to Escherichia coli ribosomes” (J Med Chem, 1977):
In brackets after ≈: the same amount, converted by molar mass.

What was measured:
[1] = target: Bacterial 70S ribosome (Bacteria) (UniProt P0A7V0+P60723+P0AG67+P0A7R5+P0A7R9+P0A7S3+P0A7S9+P0AG59+P0ADZ4+P0A7T3+P0AG63+P0A7T7+P0A7U3+P0A7U7+P68679+P0A7V3+P0A7V8+P0A7W1+P02358+P02359+P0A7W7+P0A7X3+P0A7J3+P0A7J7+P0AA10+P0ADY3+P02413+P0ADY7+P0AG44+P0C018+P0A7K6+P0A7L0+P0A7L3+P0AG48+P61175+P0ADZ0+P60624+P68919+P0A7L8+P0A7M2+P0A7M6+P60422+P0AG51+P0A7N1+P0A7M9+P0A7N4+P0A7N9+P0A7P5+P0A7Q1+Q2EEQ2+P0A7Q6+P60438+P62399+P0AG55+P0A7K2); assay: (§1) Displacement of [14C]erythromycin from Escherichia coli ribosomes after 30 mins by scintillation spectrometer analysis
How it was run: (§2)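 NH4Cl-washed E. coli ribosomes with [14C]erythromycin A and varied competitor concentrations in 0.01 M Tris-HCl pH 7.2, 0.1 M KCl, 0.004 M MgCl2, 0.01 M NH4Cl. Incubated 30 min at 24 °C, stopped by dilution in cold Tris/KCl/MgCl2 buffer, membrane-filtered, washed three times, dried, scintillation counted. Reports the concentration giving 50% inhibition of binding.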

Bacterial 70S ribosome = assay: as §1; how it was run: as §2
Klebsiella pneumoniae = assay: Antimicrobial activity against Klebsiella pneumoniae ATCC 10031 by agar dilution method; type: functional; conditions: Klebsiella pneumoniae, ATCC 10031; read-out: MIC
How it was run: (§3)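 Read-out is the minimal inhibitory concentration, found by agar dilution against the named strain.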

Bacillus spizizenii = assay: Antimicrobial activity against Bacillus subtilis ATCC 6633 by agar dilution method; type: functional; conditions: Bacillus spizizenii, ATCC 6633; read-out: MIC; how it was run: as §3
Staphylococcus aureus = assay: Antimicrobial activity against Staphylococcus aureus ATCC 6538P by agar dilution method; type: functional; conditions: Staphylococcus aureus, ATCC 6538P; read-out: MIC; how it was run: as §3

Row | SMILES | pK50 [1] | IC50 (Bacterial 70S ribosome) [nM] | MIC (Klebsiella pneumoniae) [µg/mL] | MIC (Bacillus spizizenii) [µg/mL] | MIC (Staphylococcus aureus) [µg/mL]
1 | CCCC(=O)O[C@H]1[C@H](C)O[C@@H](O[C@H]2[C@H](N(C)C)[C@@H](OC(=O)CCCC(=O)O)[C@H](O[C@H]3[C@@H](CC=O)C[C@@H](C)[C@@H](O)/C=C/C=C/C[C@@H](C)OC(=O)C[C@@H](O)[C@@H]3OC)O[C@@H]2C)C[C@@]1(C)O | 5 | 9300 | 25 (≈ 28.2 µM) | 0.8 (≈ 0.903 µM) | 0.8 (≈ 0.903 µM)
2 | CCCC(=O)O[C@H]1[C@H](C)O[C@@H](O[C@H]2[C@H](N(C)C)[C@@H](OC(C)=O)[C@H](O[C@H]3[C@@H](CC=O)C[C@@H](C)[C@@H](OC(C)=O)/C=C/C=C/C[C@@H](C)OC(=O)C[C@@H](OC(C)=O)[C@@H]3OC)O[C@@H]2C)C[C@@]1(C)O | 4.5 | 33100 | 100 (≈ 111 µM) | 1.6 (≈ 1.78 µM) | 1.6 (≈ 1.78 µM)
3 | CCC(=O)O[C@H]1[C@H](C)O[C@@H](O[C@H]2[C@H](N(C)C)[C@@H](O)[C@H](O[C@H]3[C@@H](CC=O)C[C@@H](C)[C@@H](O)/C=C/C=C/C[C@@H](C)OC(=O)C[C@@H](OC(C)=O)[C@@H]3OC)O[C@@H]2C)C[C@@]1(C)O | 5.7 | 1900 | 50 (≈ 62.5 µM) | 3.1 (≈ 3.88 µM) | 1.6 (≈ 2 µM)
4 | CCCC(=O)O[C@H]1[C@H](C)O[C@@H](O[C@H]2[C@H](N(C)C)[C@@H](O)[C@H](O[C@H]3[C@@H](CC=O)C[C@@H](C)[C@@H](OC(=O)CCl)/C=C/C=C/C[C@@H](C)OC(=O)C[C@@H](O)[C@@H]3OC)O[C@@H]2C)C[C@@]1(C)O | 6 | 900 | 25 (≈ 29.5 µM) | 0.4 (≈ 0.471 µM) | 1.6 (≈ 1.89 µM)
5 | CCCC(=O)O[C@H]1[C@H](C)O[C@@H](O[C@H]2[C@H](N(C)C)[C@@H](OC(C)=O)[C@H](O[C@H]3[C@@H](CC=O)C[C@@H](C)[C@@H](OC(C)=O)/C=C/C=C/C[C@@H](C)OC(=O)C[C@@H](O)[C@@H]3OC)O[C@@H]2C)C[C@@]1(C)O | 4.6 | 23400 | 100 (≈ 117 µM) | 0.8 (≈ 0.935 µM) | 1.6 (≈ 1.87 µM)
6 | CC[C@H]1OC(=O)[C@H](C)[C@@H](O[C@H]2C[C@@](C)(OC)[C@@H](O)[C@H](C)O2)[C@H](C)[C@@H](O[C@@H]2O[C@H](C)C[C@H](N(C)C)[C@H]2O)[C@](C)(O)C[C@@H](C)C(=O)[C@H](C)[C@@H](O)[C@]1(C)O [ERYTHROMYCIN] | 6.1 | 750 | 6.3 (≈ 8.58 µM) | 0.2 (≈ 0.273 µM) | 0.4 (≈ 0.545 µM)
7 | CO[C@@H]1[C@@H](O[C@@H]2O[C@H](C)[C@@H](O[C@H]3C[C@@](C)(O)[C@@H](OC(=O)CC(C)C)[C@H](C)O3)[C@H](N(C)C)[C@H]2O)[C@@H](CC=O)C[C@@H](C)[C@@H](OC(C)=O)/C=C/C=C/C[C@@H](C)OC(=O)C[C@H]1O | 6 | 1100 | 50 (≈ 60.4 µM) | 0.8 (≈ 0.966 µM) | 1.6 (≈ 1.93 µM)
8 | CO[C@@H]1[C@@H](O[C@@H]2O[C@H](C)[C@@H](O[C@H]3C[C@@](C)(O)[C@@H](OC(=O)CC(C)C)[C@H](C)O3)[C@H](N(C)C)[C@H]2OC(=O)CCC(=O)O)[C@@H](CC=O)C[C@@H](C)[C@@H](O)/C=C/C=C/C[C@@H](C)OC(=O)C[C@H]1OC(C)=O | 5.5 | 3500 | 25 (≈ 26.9 µM) | 1.6 (≈ 1.72 µM) | 1.6 (≈ 1.72 µM)
9 | CO[C@@H]1[C@@H](O[C@@H]2O[C@H](C)[C@@H](O[C@H]3C[C@@](C)(O)[C@@H](OC(=O)CC(C)C)[C@H](C)O3)[C@H](N(C)C)[C@H]2O)[C@@H](CC=O)C[C@@H](C)[C@@H](O)/C=C/C=C/C[C@@H](C)OC(=O)C[C@H]1OC(C)=O [JOSAMYCIN] | 5.9 | 1200 | 25 (≈ 30.2 µM) | 0.4 (≈ 0.483 µM) | 1.6 (≈ 1.93 µM)
10 | CO[C@@H]1[C@@H](O[C@@H]2O[C@H](C)[C@@H](O[C@H]3C[C@@](C)(O)[C@@H](O)[C@H](C)O3)[C@H](N(C)C)[C@H]2O)[C@@H](CC=O)C[C@@H](C)[C@@H](O)/C=C/C=C/C[C@@H](C)OC(=O)C[C@H]1OC(C)=O | 5 | 10700 | 100 (≈ 134 µM) | 6.3 (≈ 8.47 µM) | 12.5 (≈ 16.8 µM)
11 | CCC(=O)O[C@H]1/C=C/C=C/C[C@@H](C)OC(=O)C[C@@H](O)[C@H](OC)[C@@H](O[C@@H]2O[C@H](C)[C@@H](O[C@H]3C[C@@](C)(O)[C@@H](OC(=O)C(C)CC)[C@H](C)O3)[C@H](N(C)C)[C@H]2O)[C@@H](CC=O)C[C@H]1C (some centres undefined) | 5.8 | 1700 | 50 (≈ 59.4 µM) | 0.8 (≈ 0.95 µM) | 1.6 (≈ 1.9 µM)
12 | CCCC(=O)O[C@H]1[C@H](C)O[C@@H](O[C@H]2[C@H](N(C)C)[C@@H](OC(C)=O)[C@H](O[C@H]3[C@@H](CC=O)C[C@@H](C)[C@@H](O)/C=C/C=C/C[C@@H](C)OC(=O)C[C@@H](O)[C@@H]3OC)O[C@@H]2C)C[C@@]1(C)O | 4.8 | 14800 | 12.5 (≈ 15.4 µM) | 0.8 (≈ 0.983 µM) | 1.6 (≈ 1.97 µM)
13 | CCC(=O)O[C@H]1/C=C/C=C/C[C@@H](C)OC(=O)C[C@@H](O)[C@H](OC)[C@@H](O[C@@H]2O[C@H](C)[C@@H](O[C@H]3C[C@@](C)(O)[C@@H](O)[C@H](C)O3)[C@H](N(C)C)[C@H]2O)[C@@H](CC=O)C[C@H]1C | 5.4 | 4000 | 100 (≈ 132 µM) | 3.1 (≈ 4.09 µM) | 6.3 (≈ 8.31 µM)
14 | CO[C@@H]1[C@@H](O[C@@H]2O[C@H](C)[C@@H](O[C@H]3C[C@@](C)(O)[C@@H](OC(=O)CC(C)C)[C@H](C)O3)[C@H](N(C)C)[C@H]2OC(C)=O)[C@@H](CC=O)C[C@@H](C)[C@@H](O)/C=C/C=C/C[C@@H](C)OC(=O)C[C@H]1OC(C)=O | 4.5 | 33900 | 25 (≈ 28.7 µM) | 0.8 (≈ 0.919 µM) | 1.6 (≈ 1.84 µM)
15 | CO[C@@H]1[C@@H](O[C@@H]2O[C@H](C)[C@@H](O[C@H]3C[C@@](C)(O)[C@@H](O)[C@H](C)O3)[C@H](N(C)C)[C@H]2O)[C@@H](CC=O)C[C@@H](C)[C@@H](OC(C)=O)/C=C/C=C/C[C@@H](C)OC(=O)C[C@H]1OC(C)=O | 5.2 | 6300 | 50 (≈ 63.6 µM) | 1.6 (≈ 2.04 µM) | 3.1 (≈ 3.94 µM)
16 | CO[C@@H]1[C@@H](O[C@@H]2O[C@H](C)[C@@H](O[C@H]3C[C@@](C)(O)[C@@H](OC(=O)CC(C)C)[C@H](C)O3)[C@H](N(C)C)[C@H]2O)[C@@H](CC=O)C[C@@H](C)[C@@H](OC(C)=O)/C=C/C=C/C[C@@H](C)OC(=O)C[C@H]1OC(C)=O | 5.9 | 1300 | 50 (≈ 57.5 µM) | 1.6 (≈ 1.84 µM) | 1.6 (≈ 1.84 µM)
17 | CO[C@@H]1[C@@H](O[C@@H]2O[C@H](C)[C@@H](O[C@H]3C[C@@](C)(O)[C@@H](OC(=O)CC(C)C)[C@H](C)O3)[C@H](N(C)C)[C@H]2O)[C@@H](CC=O)C[C@@H](C)[C@@H](OC(=O)C(C)C)/C=C/C=C/C[C@@H](C)OC(=O)C[C@H]1OC(C)=O | 5.7 | 2000 | 100 (≈ 111 µM) | 0.8 (≈ 0.891 µM) | 3.1 (≈ 3.45 µM)
18 | CO[C@H]1C(O)CC(=O)O[C@H](C)C/C=C/C=C/[C@H](OC(C)=O)[C@H](C)C[C@H](CC=O)[C@@H]1O[C@@H]1O[C@H](C)[C@@H](O[C@H]2C[C@@](C)(O)[C@@H](O)[C@H](C)O2)[C@H](N(C)C)[C@H]1O (single isomer, unassigned) | 5.6 | 2800 | 100 (≈ 134 µM) | 3.1 (≈ 4.17 µM) | 6.3 (≈ 8.47 µM)
19 | CCCC(=O)O[C@H]1[C@H](C)O[C@@H](O[C@H]2[C@H](N(C)C)[C@@H](O)[C@H](O[C@H]3[C@@H](CC=O)C[C@@H](C)[C@@H](O)/C=C/C=C/C[C@@H](C)OC(=O)C[C@@H](OC(C)=O)[C@@H]3OC)O[C@@H]2C)C[C@@]1(C)O | 5.9 | 1200 | 50 (≈ 61.4 µM) | 1.6 (≈ 1.97 µM) | 0.8 (≈ 0.983 µM)
20 | CCCC(=O)O[C@H]1[C@H](C)O[C@@H](O[C@H]2[C@H](N(C)C)[C@@H](O)[C@H](O[C@H]3[C@@H](CC=O)C[C@@H](C)[C@@H](OC(C)=O)/C=C/C=C/C[C@@H](C)OC(=O)C[C@@H](OC(C)=O)[C@@H]3OC)O[C@@H]2C)C[C@@]1(C)O | 5.7 | 2200 | 100 (≈ 117 µM) | 0.8 (≈ 0.935 µM) | 1.6 (≈ 1.87 µM)
21 | CCCC(=O)O[C@H]1[C@H](C)O[C@@H](O[C@H]2[C@H](N(C)C)[C@@H](OC(=O)CC)[C@H](O[C@H]3[C@@H](CC=O)C[C@@H](C)[C@@H](O)/C=C/C=C/C[C@@H](C)OC(=O)C[C@@H](O)[C@@H]3OC)O[C@@H]2C)C[C@@]1(C)O | 4.9 | 13800 | 12.5 (≈ 15.1 µM) | 1.6 (≈ 1.93 µM) | 0.8 (≈ 0.966 µM)
22 | CCC(=O)O[C@H]1[C@H](O[C@H]2[C@@H](CC=O)C[C@@H](C)[C@@H](OC(=O)CC)/C=C/C=C/C[C@@H](C)OC(=O)C[C@@H](OC(C)=O)[C@@H]2OC)O[C@H](C)[C@@H](O[C@H]2C[C@@](C)(O)[C@@H](OC(=O)CC(C)C)[C@H](C)O2)[C@@H]1N(C)C | – | > 100000 | 100 (≈ 106 µM) | 6.3 (≈ 6.7 µM) | 6.3 (≈ 6.7 µM)
